According to ChEMBL document CHEMBL1145483, “A Candida albicans petite mutant strain with uncoupled oxidative phosphorylation overexpresses MDR1 and has diminished susceptibility to fluconazole and voriconazole” (2007):
Values after ≈ are worked out from the molar mass of the structure shown.

What was measured:
Type in all cases: functional
[1] = test system: Candida albicans; test: Antimicrobial activity against Candida albicans SC5314 after 48 hrs by broth macrodilution method; settings: SC5314, 48 h
Outline: (§1)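 MICs were determined by standard broth macrodilution following the NCCLS M27-A yeast reference method, with readings at 24 h and 48 h. Strains were parental SC5314 and P5, a petite mutant with uncoupled oxidative phosphorylation recovered from SC5314 after serial passage through mouse spleens.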

[2] = test system: Candida albicans; test: Antimicrobial activity against Candida albicans SC5314 after 24 hrs by broth macrodilution method; settings: SC5314, 24 h; outline: as §1
[3] = test system: Candida albicans; test: Antimicrobial activity against Candida albicans P5 after 24 hrs by broth macrodilution method; settings: P5, 24 h; outline: as §1
[4] = test system: Candida albicans; test: Antimicrobial activity against Candida albicans P5 after 48 hrs by broth macrodilution method; settings: P5, 48 h; outline: as §1
[5] = test system: Candida albicans; test: Ratio of MIC for Candida albicans P5 mutant to MIC for Candida albicans SC5314
Outline: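 The ratio is the P5 MIC divided by the SC5314 MIC, with both MICs obtained by standard broth macrodilution (NCCLS M27-A yeast reference method) and read at 24 h and 48 h. P5 is a petite mutant of SC5314 with uncoupled oxidative phosphorylation.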

Compound | MIC [1] | MIC [2] | MIC [3] | MIC [4] | Ratio [5]
CC/N=c1\cc2oc3cc(NCC)c(C)cc3c(-c3ccccc3C(=O)OCC)c-2cc1C.Cl [RHODAMINE 6G HYDROCHLORIDE] | 8 µg/mL | 8 µg/mL | 8 µg/mL | 8 µg/mL | 
C[C@H]1CCC/C=C/[C@@H]2C[C@H](O)C[C@H]2[C@H](O)/C=C/C(=O)O1 [BREFELDIN A] | 8 µg/mL (≈ 28.5 µM) | 4 µg/mL (≈ 14.3 µM) | 16 µg/mL (≈ 57.1 µM) | 32 µg/mL (≈ 114 µM) | 
C[C@@H](c1ncncc1F)[C@](O)(Cn1cncn1)c1ccc(F)cc1F [VORICONAZOLE] | 0.004 µg/mL (≈ 0.0115 µM) | 0.004 µg/mL (≈ 0.0115 µM) | 0.032 µg/mL (≈ 0.0916 µM) | 0.032 µg/mL (≈ 0.0916 µM) | 8
CCCCNC(=O)n1c(NC(=O)OC)nc2ccccc21 [BENOMYL] | 20 µg/mL (≈ 68.9 µM) | 20 µg/mL (≈ 68.9 µM) | 20 µg/mL (≈ 68.9 µM) | 20 µg/mL (≈ 68.9 µM) | 
Cc1cc(C)nc(NC(=O)NS(=O)(=O)c2ccccc2C(=O)O)n1 [SULFOMETURON] | 10 µg/mL (≈ 28.5 µM) | 10 µg/mL (≈ 28.5 µM) | 10 µg/mL (≈ 28.5 µM) | 10 µg/mL (≈ 28.5 µM) | 
CCC(C)n1ncn(-c2ccc(N3CCN(c4ccc(OC[C@H]5CO[C@](Cn6cncn6)(c6ccc(Cl)cc6Cl)O5)cc4)CC3)cc2)c1=O (stereo not given in full) [ITRACONAZOLE] | 0.016 µg/mL (≈ 0.0227 µM) | 0.016 µg/mL (≈ 0.0227 µM) | 0.016 µg/mL (≈ 0.0227 µM) | 0.016 µg/mL (≈ 0.0227 µM) | 
C/C=C/C/C=C/CCC(=O)[C@H]1O[C@H]1C(N)=O [CERULENIN] | 2 µg/mL (≈ 8.96 µM) | 2 µg/mL (≈ 8.96 µM) | 4 µg/mL (≈ 17.9 µM) | 8 µg/mL (≈ 35.8 µM) | 
CC(=O)N1CCN(c2ccc(OC[C@H]3CO[C@](Cn4ccnc4)(c4ccc(Cl)cc4Cl)O3)cc2)CC1 [KETOCONAZOLE] | 0.064 µg/mL (≈ 0.12 µM) | 0.064 µg/mL (≈ 0.12 µM) | 0.064 µg/mL (≈ 0.12 µM) | 0.064 µg/mL (≈ 0.12 µM) | 
CN(C)c1ccc(C(=C2C=CC(=[N+](C)C)C=C2)c2ccc(N(C)C)cc2)cc1.[Cl-] [GENTIAN VIOLET] | 0.4 µg/mL | 0.2 µg/mL | 0.2 µg/mL | 0.4 µg/mL | 
C[C@@H]1[C@H](O)[C@@H](C)/C=C/C=C/C=C/C=C/C=C/C=C/C=C/[C@H](O[C@@H]2O[C@H](C)[C@@H](O)[C@H](N)[C@@H]2O)C[C@@H]2O[C@](O)(C[C@@H](O)C[C@@H](O)[C@H](O)CC[C@@H](O)C[C@@H](O)CC(=O)O[C@H]1C)C[C@H](O)[C@H]2C(=O)O [AMPHOTERICIN B] | 0.125 µg/mL (≈ 0.135 µM) | 0.06 µg/mL (≈ 0.0649 µM) | 0.06 µg/mL (≈ 0.0649 µM) | 0.125 µg/mL (≈ 0.135 µM) | 
C[C@@H]1C[C@@H]([C@H](O)CC2CC(=O)NC(=O)C2)C(=O)[C@@H](C)C1 [CYCLOHEXIMIDE] | 400 µg/mL (≈ 1420 µM) | 400 µg/mL (≈ 1420 µM) | 400 µg/mL (≈ 1420 µM) | 800 µg/mL (≈ 2840 µM) | 
OC(Cn1cncn1)(Cn1cncn1)c1ccc(F)cc1F [FLUCONAZOLE] | 0.125 µg/mL (≈ 0.408 µM) | 0.125 µg/mL (≈ 0.408 µM) | 1 µg/mL (≈ 3.27 µM) | 1 µg/mL (≈ 3.27 µM) | 8
